Active and inactive are the calls of the source. The calls are words filed in the database; no cut-off is given here.
Tests used:
[1] = molecular target: Presenilin-1 (Homo sapiens) (UniProt P49768); experiment: Binding affinity to PS1-NTF in human HeLa cell membrane by photolabelling assay; assay type: cell membranes
Outline: (§1)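 Photolabelling: 600 µg HeLa cell membrane diluted in PBS, preincubated with 2 µM CBAP or vehicle for 15 min at 37 °C. Then 20 nM probe for 1 h at 37 °C and UV irradiation (350 nm) for 45 min. Membranes pelleted and clicked to biotin azide (1 h, RT). Streptavidin pull-down overnight at 4 °C, biotin elution, Western blot with the relevant subunit antibody.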

[2] = molecular target: Gamma-secretase; experiment: Inhibition of gamma-secretase (unknown origin) expressed in CHO cells transfected with APP assessed as amyloid-beta42 production by cell based assay; design: species or system Homo sapiens
[3] = molecular target: Presenilin-1 (Homo sapiens) (UniProt P49768); experiment: Inhibition of PS1 PSase activity in human HeLa cells assessed as complete depletion of PS1-NTF protein at 1 to 10 uM after 4 days by Western blot analysis relative to control; assay type: cell-based
Outline: (§2)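 HeLa cells treated 4 days at 1, 3 or 10 µM, with DMSO vehicle as control. Lysis in RIPA buffer; 15 µg lysate run on 12% Bis-Tris gel in MES buffer. Western blot with anti PS1-NTF antibody, scoring full-length PS1 and PS1-NTF bands.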

[4] = molecular target: Presenilin-1 (Homo sapiens) (UniProt P49768); experiment: Inhibition of PS1 PSase activity in human HeLa cells assessed as accumulation of full length protein at 1 to 10 uM after 4 days by Western blot analysis; assay type: cell-based; outline: as §2
[5] = molecular target: Gamma-secretase; experiment: Inhibition of gamma-secretase (unknown origin) using APP substrate assessed as amyloid-beta40 production; assay type: protein-complex assay, Homo sapiens
[6] = molecular target: Gamma-secretase; experiment: Inhibition of gamma-secretase (unknown origin) using Notch1 substrate assessed as Notch1-NICD production; assay type: protein-complex assay, Homo sapiens
[7] = molecular target: Gamma-secretase subunit PEN-2 (Homo sapiens) (UniProt Q9NZ42); experiment: Binding affinity to Pen-2 in human HeLa cell membrane by photolabelling assay; assay type: cell membranes; outline: as §1
Sequence of Gamma-secretase subunit PEN-2 (Homo sapiens) (Q9NZ42 whole entry): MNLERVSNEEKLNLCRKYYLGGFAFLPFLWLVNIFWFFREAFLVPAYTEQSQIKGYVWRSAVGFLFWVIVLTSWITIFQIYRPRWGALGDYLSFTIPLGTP

[8] = tested on: HeLa; experiment: Binding affinity to Aph-1 in human HeLa cell membrane by photolabelling assay; assay type: cell membranes; outline: as §1
[9] = molecular target: Nicastrin (Homo sapiens) (UniProt Q92542); experiment: Binding affinity to nicastrin in human HeLa cell membrane by photolabelling assay; assay type: cell membranes; outline: as §1
Sequence of Nicastrin (Homo sapiens) (Q92542 whole entry): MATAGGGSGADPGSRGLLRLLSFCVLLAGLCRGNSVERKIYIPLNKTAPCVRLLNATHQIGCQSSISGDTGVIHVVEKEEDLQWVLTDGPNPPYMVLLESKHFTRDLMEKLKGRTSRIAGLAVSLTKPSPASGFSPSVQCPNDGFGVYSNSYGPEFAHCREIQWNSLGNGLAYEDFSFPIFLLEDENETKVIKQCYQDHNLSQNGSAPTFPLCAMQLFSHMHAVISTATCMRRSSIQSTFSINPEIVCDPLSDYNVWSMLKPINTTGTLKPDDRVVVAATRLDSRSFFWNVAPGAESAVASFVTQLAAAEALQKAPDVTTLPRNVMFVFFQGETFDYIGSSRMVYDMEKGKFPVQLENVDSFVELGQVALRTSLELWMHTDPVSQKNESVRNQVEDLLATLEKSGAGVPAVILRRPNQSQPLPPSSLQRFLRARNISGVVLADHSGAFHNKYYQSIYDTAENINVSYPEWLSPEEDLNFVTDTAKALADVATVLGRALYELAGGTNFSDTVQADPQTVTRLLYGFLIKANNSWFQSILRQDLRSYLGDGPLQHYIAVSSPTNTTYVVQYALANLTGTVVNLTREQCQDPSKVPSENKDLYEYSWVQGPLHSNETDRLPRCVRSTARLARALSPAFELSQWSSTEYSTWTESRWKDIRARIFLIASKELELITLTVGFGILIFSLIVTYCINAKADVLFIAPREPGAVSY

[10] = molecular target: Presenilin-1 (Homo sapiens) (UniProt P49768); experiment: Binding affinity to PS1-CTF in human HeLa cell membrane by photolabelling assay; assay type: cell membranes; outline: as §1
[11] = tested on: HeLa; experiment: Binding affinity to Signal peptide peptidase in human HeLa cell membrane by photolabelling assay; assay type: cell membranes; outline: as §1

Activity [1] | IC50 [2] | inhibition [3] | inhibition [4] | IC50 [5] | IC50 [6] | Activity [7] | Activity [9] | Activity [10] | SMILES | Activity [8] | Activity [11]
Active | 28 nM | Active | Active | 0.7 nM | 0.56 nM | inactive | inactive | inactive | C[C@H](NC(=O)[C@H](Cc1ccccc1)C[C@@H](O)[C@H](Cc1ccccc1)NC(=O)OC(C)(C)C)C(=O)N[C@@H]1N=C(C2CCCCC2)c2ccccc2NC1=O | inactive | Active
Active | 20 nM |  | Active | 0.91 nM | 1 nM | inactive | inactive | inactive | C#CCOc1ccc(C(=O)c2ccc(C(=O)N[C@@H](Cc3ccccc3)[C@H](O)C[C@@H](Cc3ccccc3)C(=O)N[C@@H](C)C(=O)N[C@@H]3N=C(C4CCCCC4)c4ccccc4NC3=O)cc2)cc1 | inactive | Active
 |  |  | inactive |  |  |  |  |  | CC(C)C[C@H](NC(=O)[C@H](Cc1ccccc1)C[C@@H](O)[C@H](Cc1ccccc1)NC(=O)OC(C)(C)C)C(=O)N[C@@H](Cc1ccccc1)C(N)=O |  | 
